Measured values from PMC7265153 (The Journal of infection, 2019).
≈ marks a conversion by molar mass, not a printed value. Where “and” joins values, the source holds several entries; their conditions need not be identical. Equal values may be shown once. Read-outs that look alike come from different tables or passages of the source. Where a SMILES comes first, the peptide text is derived from it. Bridges are numbered along the chain shown (N, C = ends). [ ]: non-standard residue; d: D form. The star is where a group is joined. X1 = CC[C@H](C)CCCCC(=O)*; Dab = NCC[C@H](N)C(=O)O

Key:
P. aeruginosa [1] = format: cell-based; conditions: Pseudomonas aeruginosa
Procedure, shortened: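 Extremely drug-resistant clinical isolates from patients with urinary tract infection. Species identification and susceptibility testing were done by microdilution on the automated breakpoint panel for non-fermenting Gram-negative bacteria. Colistin MIC was determined by microdilution in cation-adjusted Mueller-Hinton broth, with isolates scored susceptible at MIC ≤ 2 mg/L per CLSI.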

[2] = in vivo; cited from earlier work
[3] = cited from earlier work
P. aeruginosa [4] = conditions: study performed in Spain; cited from earlier work
XDR P. aeruginosa [5] = assay: Plasma AUC/MIC, fAUC/MIC of formed colistin and attainment of PK/PD targets; format: in vivo, human
MDR-GNB = conditions: cited from earlier work
XDR P. aeruginosa [6] = format: in vivo, human
Acute kidney injury = format: in vivo, human; conditions: for AKI at EOT: F (Failure) / AKI at EOT: I (Injury) / AKI at EOT: R (Risk): among patients with AKI
XDR P. aeruginosa [7] = format: cell-based, Pseudomonas aeruginosa
[8] = CMS ≥ 6 million IU/day (n = 12)
[9] = included patients with clinical failure (n = 2)
[10] = all patients, RIFLE class among patients with AKI

NCC[C@H](O)C(=O)N[C@@H]1C[C@H](N)[C@@H](O[C@H]2O[C@H](CN)[C@@H](O)[C@H](O)[C@H]2O)[C@H](O)[C@H]1O[C@H]1O[C@H](CO)[C@@H](O)[C@H](N)[C@H]1O [amikacin]
MIC (P. aeruginosa [1]): 16 µg/mL (≈ 27.3 µM)

CC(C)(O/N=C(\C(=O)N[C@@H]1C(=O)N2C(C(=O)[O-])=C(C[n+]3ccccc3)CS[C@H]12)c1csc(N)n1)C(=O)O [ceftazidime]
MIC (P. aeruginosa [1]): 16 µg/mL (≈ 29.3 µM)

CC[C@H](C)CCCCC(=O)N[C@@H](CCN)C(=O)N[C@H](C(=O)N[C@@H](CCN)C(=O)N[C@H]1CCNC(=O)[C@H]([C@@H](C)O)NC(=O)[C@H](CCN)NC(=O)[C@H](CCN)NC(=O)[C@H](CC(C)C)NC(=O)[C@@H](CC(C)C)NC(=O)[C@H](CCN)NC1=O)[C@@H](C)O [colistin] (X1-[Dab]T[Dab][Dab][Dab][dL]L[Dab][Dab]T; lactam 4-C)
Css,avg associated with a higher risk of AKI at EOT [2]: > 2420 ng/mL
rate of colistin-associated nephrotoxicity [2]: 40–50%
patients with colistin in urine much higher than in plasma ([3]; 11 of 12 patients treated with CMS): 91.7%
concentrations of formed colistin in urine ([3]; 12 patients treated with CMS, maximum): up to 95.4 mg/L
concentrations of formed colistin in plasma ([3]; 12 patients treated with CMS, median (IQR <0.2–1.4 mg/L)): 900 ng/mL
half-life ([3]; assumed for reaching steady state): approximately 14 h
unbound fraction for colistin in human plasma ([3]; human plasma): 0.5
MIC50/90 values (P. aeruginosa [4]): 2 µg/mL (≈ 1.71 µM)
patients with microbiological clearance who had reached an AUC/MIC of 60 mg·h/L (XDR P. aeruginosa [5]; 7/19 patients): 36.8%
patients with pyelonephritis reaching Css,avg above 2.5 mg/L (XDR P. aeruginosa [5]; 9 patients diagnosed with pyelonephritis): none of them reached a Css,avg above 2.5 mg/L
patients with pyelonephritis achieving AUC/MIC > 60 mg·h/L (XDR P. aeruginosa [5]; 9 patients diagnosed with pyelonephritis, 1 patient): 11.1%
AUC/MIC > 60 mg∙h/L (XDR P. aeruginosa [5]; CMS < 3 million IU/day (n = 6)): 2 (33.3) n (%)
AUC/MIC > 60 mg∙h/L (XDR P. aeruginosa [5]; CMS ≥ 3 million IU/day (n = 9)): 1 (11.1) n (%)
AUC/MIC > 60 mg∙h/L (XDR P. aeruginosa [5]; [8]): 5 (41.7) n (%)
AUC/MIC > 60 mg∙h/L (XDR P. aeruginosa [5]; CMS ≥ 9 million IU/day (n = 6)): 3 (50) n (%)
AUC/MIC ≥ 60 mg∙h/L (XDR P. aeruginosa [5]; all patients n = 33): 11 (33.3) n (%)
fAUC/MIC (XDR P. aeruginosa [5]; all patients n = 33, unbound fraction 0.5, mean ± standard deviation, SD): 30.2 ± 28.2
fAUC/MIC (XDR P. aeruginosa [5]; included patients with clinical cure (n = 31), median (interquartile range)): 21.5 (5.04–124.8)
Css > 2,5 mg/L (XDR P. aeruginosa [5]; [9]): 1 (50) 1 (50) n (%)
fAUC/MIC (XDR P. aeruginosa [5]; included patients with clinical failure (n = 2), median (interquartile range)): 47.4 (7.44–87.4)
Css > 2,5 mg/L (XDR P. aeruginosa [5]; patients treated with colistin alone, clinical cure (n=17)): 1 (5.9) n (%)
fAUC/MIC (XDR P. aeruginosa [5]; patients treated with colistin alone, clinical cure (n=17), median (interquartile range)): 16.8 (4.8–81.6)
fAUC/MIC (XDR P. aeruginosa [5]; patients with AKI at EOT (n = 10), median (interquartile range)): 48.4 (14.4–124.8)
fAUC/MIC (XDR P. aeruginosa [5]; patients without AKI at EOT (n = 23), median (interquartile range)): 13.7 (4.8–58.1)
clinical cure rate in patients diagnosed with UTI (MDR-GNB; retrospective study, low-dose colistin): 83.3%
emergence of colistin-resistant isolates (XDR P. aeruginosa [6]; during the next 30 days after treatment): no colistin-resistant isolates were detected
Odds ratio (95% CI) of Css for nephrotoxicity at EOT (Acute kidney injury; multivariate logistic regression, P = 0.074): 4.36 (0.86–20)
MIC50 (XDR P. aeruginosa [7]): 0.5 µg/mL (≈ 0.428 µM)
MIC90 (XDR P. aeruginosa [7]): 2 µg/mL (≈ 1.71 µM)

C[C@@H](O)[C@H]1C(=O)N2C(C(=O)O)=C(S[C@@H]3CN[C@H](C(=O)N(C)C)C3)[C@H](C)[C@H]12 [meropenem]
MIC (P. aeruginosa [1]): ≥ 8 µg/mL

Colistimethate sodium [CMS]
CMS dose eliminated in the urine [3]: 60–70%
rate of CMS conversion into colistin ([3]; young volunteers, single dose of 1 million IU (80 mg) CMS): 30%
CMS excreted in urine ([3]; young volunteers, single dose of 1 million IU (80 mg) CMS, on average): 70%
Clinical cure (MDR-GNB; 13 patients with UTI caused by XDR P. aeruginosa): 84.6%
rate of clinical cure in UTI caused by MDR-GNB (MDR-GNB; recent clinical studies): 50 to 92%
Clinical cure in patients with pyelonephritis (XDR P. aeruginosa [6]; 9 patients diagnosed with pyelonephritis, six (66.7%) on combined therapy): All of them achieved clinical cure
Microbiological clearance (XDR P. aeruginosa [6]; 23 patients with microbiological follow up): 19 (82.6) n (%)
Clinical cure (XDR P. aeruginosa [6]; CMS < 3 million IU/day (n = 6)): 6 (100) n (%)
Clinical cure (XDR P. aeruginosa [6]; CMS ≥ 3 million IU/day (n = 9)): 8 (88.9) n (%)
Clinical cure (XDR P. aeruginosa [6]; [8]): 11 (91.7) n (%)
Clinical cure (XDR P. aeruginosa [6]; CMS ≥ 9 million IU/day (n = 6)): 6 (100) n (%)
Clinical cure (XDR P. aeruginosa [6]; all patients n = 33 (42.4% on combined antibiotic therapy)): 31 (93.9) n (%)
AKI at EOT (Acute kidney injury; CMS < 3 million IU/day (n = 6)): 2 (33.3) n (%)
AKI at EOT: F (Failure) (Acute kidney injury; CMS < 3 million IU/day (n = 6)): 0 (0) n (%)
AKI at EOT: I (Injury) (Acute kidney injury; CMS < 3 million IU/day (n = 6)): 1 (50) n (%)
AKI at EOT: R (Risk) (Acute kidney injury; CMS < 3 million IU/day (n = 6)): 1 (50) n (%)
AKI at EOT (Acute kidney injury; CMS ≥ 3 million IU/day (n = 9)): 3 (33.3) n (%)
AKI at EOT: F (Failure) (Acute kidney injury; CMS ≥ 3 million IU/day (n = 9)): 1 (33.3) n (%)
AKI at EOT: I (Injury) (Acute kidney injury; CMS ≥ 3 million IU/day (n = 9)): 2 (66.6) n (%)
AKI at EOT: R (Risk) (Acute kidney injury; CMS ≥ 3 million IU/day (n = 9)): 0 (0) n (%)
AKI at EOT (Acute kidney injury; [8]): 4 (33.3) n (%)
AKI at EOT: F (Failure) (Acute kidney injury; [8]): 0 (0) n (%)
AKI at EOT: I (Injury) (Acute kidney injury; [8]): 3 (75) n (%)
AKI at EOT: R (Risk) (Acute kidney injury; [8]): 1 (25) n (%)
AKI at EOT (Acute kidney injury; CMS ≥ 9 million IU/day (n = 6)): 1 (16.7) n (%)
AKI at EOT: F (Failure) (Acute kidney injury; CMS ≥ 9 million IU/day (n = 6)): 1 (100) n (%)
AKI at EOT: I (Injury) (Acute kidney injury; CMS ≥ 9 million IU/day (n = 6)): 0 (0) n (%)
AKI at EOT: R (Risk) (Acute kidney injury; CMS ≥ 9 million IU/day (n = 6)): 0 (0) n (%)
AKI at the end of treatment (Acute kidney injury; all patients n = 33, RIFLE criteria): 10 (30.3%) n (%) and 10 (30.3) n (%)
AKI at the end of treatment: F (Failure) (Acute kidney injury; [10]): 2 (22.2) n (%)
AKI at the end of treatment: I (Injury) (Acute kidney injury; [10]): 5 (55.5) n (%)
AKI at end of treatment (Acute kidney injury; included patients with clinical cure (n = 31)): 9 (29) n (%)
AKI at end of treatment (Acute kidney injury; [9]): 1 (50) n (%)
